Laboratory results from ChEMBL document CHEMBL1949606, “Carbonic anhydrase VII is S-glutathionylated without loss of catalytic activity and affinity for sulfonamide inhibitors” (Bioorg Med Chem Lett, 2012).

Assays:
[1] = organism: Homo sapiens; test: Activity of human recombinant carbonic anhydrase 7 C183S/C217S mutant
[2] = organism: Homo sapiens; test: Ratio of Kcat to Km for human recombinant carbonic anhydrase 7 C183S/C217S mutant
[3] = Inhibition of human recombinant carbonic anhydrase 7 C183S/C217S mutant using carbon-dioxide as substrate preincubated for 10 mins prior to substrate addition by […]
Method in brief: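 Stopped-flow CO2 hydration by Khalifah's method: 0.2 mM phenol red read at 557 nm, 10 mM HEPES pH 7.5, 0.1 M Na2SO4, CO2 1.7–17 mM, initial rates over 10–100 s. Enzyme preincubated 10 min at room temperature with at least 7 inhibitor concentrations, from 10 mM DMSO-water stock diluted down to 1 nM. Triplicates; Ki by non-linear least-squares fitting.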

[4] = Inhibition of human recombinant carbonic anhydrase 7 C183S/C217S mutant hydrolysis activity using 4-nitrophenyl acetate as substrate preincubated for 10 mins prior to substrate addition by […]
Method in brief: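 Esterase assay with 4-nitrophenyl acetate dissolved in acetonitrile (final MeCN 5%). Buffer: 10 mM HEPES/10 mM Tris pH 7.4 with 0.1 M Na2SO4; enzyme 0.10–5.0 µM. […] Spontaneous hydrolysis subtracted.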

[5] = Inhibition of human recombinant carbonic anhydrase 7 C183S/C217S mutant phosphatase activity using 4-nitrophenyl phosphate as substrate preincubated for 10 mins prior to substrate addition by […]
Method in brief: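 Phosphatase assay with 4-nitrophenyl phosphate at 0.08–5 mM, 25 °C, 4-nitrophenol release read at 405 nm. Buffer: 10 mM HEPES/10 mM Tris pH 7.4 with 0.1 M Na2SO4. Spontaneous hydrolysis subtracted.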

[6] = substrate: CC(=O)Oc1ccc([N+](=O)[O-])cc1; test: (§1) Activity of human recombinant carbonic anhydrase 7
[7] = substrate: O=[N+]([O-])c1ccc(OP(=O)(O)O)cc1; test: as §1
[8] = substrate: CC(=O)Oc1ccc([N+](=O)[O-])cc1; test: (§2) Activity of S-glutathionylated form of human recombinant carbonic anhydrase 7
[9] = substrate: O=[N+]([O-])c1ccc(OP(=O)(O)O)cc1; test: as §2
[10] = substrate: O=[N+]([O-])c1ccc(OP(=O)(O)O)cc1; test: Ratio of Kcat to Km for human recombinant carbonic anhydrase 7
[11] = substrate: O=[N+]([O-])c1ccc(OP(=O)(O)O)cc1; test: Ratio of Kcat to Km for S-glutathionylated form of human recombinant carbonic anhydrase 7
[12] = substrate: CC(=O)Oc1ccc([N+](=O)[O-])cc1; test: (§3) Activity of human recombinant carbonic anhydrase 3
[13] = substrate: O=[N+]([O-])c1ccc(OP(=O)(O)O)cc1; test: as §3
[14] = substrate: CC(=O)Oc1ccc([N+](=O)[O-])cc1; test: (§4) Ratio of Kcat to Km for human recombinant carbonic anhydrase 3
[15] = substrate: O=[N+]([O-])c1ccc(OP(=O)(O)O)cc1; test: as §4

CC(=O)Oc1ccc([N+](=O)[O-])cc1
Km [1]: 1060 µM

O=[N+]([O-])c1ccc(OP(=O)(O)O)cc1
Km [1]: 2210 µM | kcat/Km [2]: 3.03 ×10⁴ /M/s

CC(=O)Nc1nnc(S(N)(=O)=O)s1 [ACETAZOLAMIDE]
Ki [3]: 3 nM | IC50 [4]: 170 nM | IC50 [5]: 2910 nM

B1: Carbonic anhydrase 7 (Homo sapiens), P43166 (protein)
chain: MTGHHGWGYGQDDGPSHWHKLYPIAQGDRQSPINIISSQAVYSPSLQPLELSYEACMSLSITNNGHSVQVDFNDSDDRTVVTGGPLEGPYRLKQFHFHWGKKHDVGSEHTVDGKSFPSELHLVHWNAKKYSTFGEAASAPDGLAVVGVFLETGDEHPSMNRLTDALYMVRFKGTKAQFSCFNPKCLLPASRHYWTYPGSLTTPPLSESVTWIVLREPICISERQMGKFRSLLFTSEDDERIHMVNNFRPPQPLKGRVVKASFRA
Km [6]: 750 µM | Km [7]: 1430 µM | Km [8]: 500 µM | Km [9]: 970 µM | kcat/Km [10]: 2.89 ×10⁴ /M/s | kcat/Km [11]: 3.04 ×10⁴ /M/s

B2: Carbonic anhydrase 3 (Homo sapiens), P07451 (protein)
chain: MAKEWGYASHNGPDHWHELFPNAKGENQSPVELHTKDIRHDPSLQPWSVSYDGGSAKTILNNGKTCRVVFDDTYDRSMLRGGPLPGPYRLRQFHLHWGSSDDHGSEHTVDGVKYAAELHLVHWNPKYNTFKEALKQRDGIAVIGIFLKIGHENGEFQIFLDALDKIKTKGKEAPFTKFDPSCLFPACRDYWTYQGSFTTPPCEECIVWLLLKEPMTVSSDQMAKLRSLLSSAENEPPVPLVSNWRPPQPINNRVVRASFK
Km [12]: 1230 µM | Km [13]: 1340 µM | kcat/Km [14]: 139 M⁻¹ s⁻¹ | kcat/Km [15]: 45.3 M⁻¹ s⁻¹
